Measured values from PMC6144584 (SAGE Open Medicine, 2018).

Tested on: PBMC from prostate cancer patients
Assay: Ex vivo IFN-γ ELISPOT assay for immunogenicity
Assay type: cell-based, human
Conditions: positive control 10 µg/ml, 40 h
Summary of the method: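 Ficoll-isolated patient PBMC, 3×10^5/well in triplicate, on anti-IFN-γ-coated plates (5 μg/ml; blocked with RPMI 1640 + 5% pooled human serum, 1 h, 37°C). Phytohemagglutinin 10 µg/ml; no-peptide medium control; IL-2 20 units/ml in all wells; 40 h, 37°C. Detection: biotin anti-IFN-γ 1 µg/ml final (2 h), avidin-biotin-HRP (1 h), […]. Spots counted automatically; mean SFU/well computed; positive if ≥2× no-peptide wells.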

Work on phytohemagglutinin yielded a Positivity index (Patient 2) of 57.3, a Positivity index (Patient 5) of 197.0 and a Positivity index (Patient 6) of 154.5. The Positivity index (Patient 7) was 131.4, the Positivity index (Patient 9) was 186.0 and the Positivity index (Patient 10) was 253.3.
